Most compounds without a hit are left out; they make up all but 4.6% or so of the library.
OX1R antag-1 = blocks the human orexin 1 receptor; AID 485270; OX1R-expressing cells, FRET antagonist read-out; 1.8% of 330,000 active; inhibition, % at 6.6 µM; in the data active means inhibition mostly above about 38%, no sharp cut-off; inactive means mostly below about 40%;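 further: 0% = agonist challenge alone and 100% = reference antagonist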
Target sequence (O43613 whole entry, looked up): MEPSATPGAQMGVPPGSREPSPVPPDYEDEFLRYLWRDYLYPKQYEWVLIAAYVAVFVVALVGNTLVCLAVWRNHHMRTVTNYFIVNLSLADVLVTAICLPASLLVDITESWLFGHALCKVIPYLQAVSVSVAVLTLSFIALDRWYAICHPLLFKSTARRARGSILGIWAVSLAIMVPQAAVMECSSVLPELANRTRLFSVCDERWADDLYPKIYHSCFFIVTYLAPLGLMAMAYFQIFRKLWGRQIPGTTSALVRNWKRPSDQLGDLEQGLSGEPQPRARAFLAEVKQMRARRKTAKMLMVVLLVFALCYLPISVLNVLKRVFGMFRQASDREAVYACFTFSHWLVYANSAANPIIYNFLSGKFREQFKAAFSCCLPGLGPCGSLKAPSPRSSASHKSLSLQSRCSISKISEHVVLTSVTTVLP
OX1R antag-2 = antagonists of human orexin 1 receptor; 0.43% of 330,000 active; inhibition, % at 5 µM; O43613; CHO/OX1R cells, Fluo-8 calcium fluorescence, orexin A; AID 434989;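 active means inhibition above its plate's threshold, mean inhibition of all tested compounds on the plate plus 3 SD, cut at about 37% in these data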;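 further: 0% = orexin A challenge wells and 100% = SB-334867-A antagonist wells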
GPR7 antagonist = antagonists of human GPR7 (neuropeptides B/W receptor 1); P48145; GPR7-expressing cells, fluorescence antagonist assay; inhibition, % at 4.4 µM; 1.1% of 290,000 active; AID 1861; in the data active means inhibition above about 16%, passing the limit was not always enough;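 further: cells stimulated with the agonist NPW; 0% = agonist with vehicle and 100% = vehicle without agonist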
Target sequence (P48145 whole entry, looked up): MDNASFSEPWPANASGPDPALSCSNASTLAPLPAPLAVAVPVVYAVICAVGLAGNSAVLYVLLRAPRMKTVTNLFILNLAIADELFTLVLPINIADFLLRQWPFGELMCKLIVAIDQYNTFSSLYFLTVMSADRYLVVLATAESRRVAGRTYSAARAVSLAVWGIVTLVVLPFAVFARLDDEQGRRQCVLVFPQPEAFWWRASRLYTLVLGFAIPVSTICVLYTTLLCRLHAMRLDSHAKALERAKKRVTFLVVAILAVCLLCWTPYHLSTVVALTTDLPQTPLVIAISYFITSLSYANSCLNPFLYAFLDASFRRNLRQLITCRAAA
TAAR1 ag = agonists of human TAAR1; Q96RJ0; CHO RD-HGA16 TAAR1, Fluo-8 calcium fluorescence; vehicle wells 0%, saturating PEA agonist 100%; activation, % at 3 µM; 0.99% of 360,000 active; AID 624467;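 active means activation above the mean activation of all test compounds in the run plus 3 SD, cut at about 38% in these data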
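Test system: RD-HGA16 (CHO) cells co-expressing Gα16 and hTAAR1 | Doses: Single dose, 3 µM | Schedule: 17-24 h seeding, 75 min 37 °C dye, 30 min RT | Evaluation: % activation from peak over basal fluorescence ratio, DMSO-to-PEA scaled | Technique: Kinetic Fluo-8 calcium fluorescence | Benchmarks: Low control DMSO, high control PEA (EC100)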
TAAR1 antagonist = human TAAR1 antagonism | Q96RJ0 | CHO RD-HGA16 TAAR1, Fluo-8 calcium fluorescence, antagonist | inhibition, % at 3 µM | 1.5% of 360,000 active;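 active means inhibition above a per-plate cutoff, the mean inhibition of test compounds on that plate plus 3 SD, cut at about 49% in these data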;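 further: 0% = DMSO plus EC80 beta-PEA response and 100% = DMSO alone without agonist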
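Assay system: RD-HGA16 CHO cells with stable hTAAR1 and Gα16 / Reagent: EC80 β-phenethylamine stimulus / Doses: 3 µM, single point / Timing: dye loading 75 min at 37 °C, then 30 min room temperature / Measured by: Fluo-8 intracellular calcium dye fluorescence, real-time kinetic reads / Controls: vehicle wells and EC80 agonist wells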
CHO parental Ca = counter-screen: ATP calcium response change in parental CHO cells; parental CHO-K1, ATP-induced calcium, Fluo-8 fluorescence; inhibition, % at 5.6 µM; 0.63% of 330,000 active; AID 463079;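 active means inhibition above that plate's mean sample inhibition plus 3 SD, cut at about 26% in these data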;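 further: 0% = ATP-challenged DMSO wells and 100% = DMSO wells without ATP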
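Measured by: calcium-sensitive Fluo-8 fluorescence / Test system: CHO parental line / Controls: ATP-challenged DMSO wells low, unchallenged DMSO wells high / Measure: % inhibition / Compound: single nominal dose of 5.6 µM per compound / Replicates: single well per compound, no replicates / Reagent: ATP as calcium-mobilizing challenge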
GPR7 antag conf = human GPR7 antagonism, confirmation assay | shares compounds with GPR7 antagonist | GPR7-expressing cells, calcium fluorescence antagonist mode | inhibition, % at 4.4 µM | 52% of 2,400 active; in the data active means inhibition above about 24%;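 further: stimulated with the GPR7 agonist NPW; 0% = agonist plus vehicle and 100% = vehicle alone without agonist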
MCHR1 antag = counter-screen for GPR7 antagonists: antagonists of human MCHR1; 62% of 2,400 active; inhibition, % at 4.4 µM; shares compounds with GPR7 antagonist; MCHR1-expressing cells, fluorescence antagonist assay; in the data active means inhibition above about 22%;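 further: 0% = vehicle with agonist and 100% = vehicle without agonist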
An asterisk follows results filed as active; · = no result shown.

SMILES	OX1R antag-1	OX1R antag-2	GPR7 antagonist	TAAR1 ag	TAAR1 antagonist	CHO parental Ca	GPR7 antag conf	MCHR1 antag
COc1cc(/C=C2\SC(=S)N(C(Cc3ccccc3)C(=O)O)C2=O)ccc1O (centres undefined)	26.2	26.8	22.0*	23.7	8.8	19.7	9.4	19.8
CCN(CC)c1ccc(/C=N/NC(=O)c2cccc(S(=O)(=O)Nc3ccccc3OC)c2)cc1	45.3	-11.1	-12.1	5.3	2.5	-7.2	·	·
CCCCCc1ccc(-c2cn(Cc3ccc([N+](=O)[O-])cc3)nn2)cc1	18.5	-20.5	33.4*	·	·	-5.0	36.6*	57.3*
CC(NCc1cc(Br)ccc1OCC(=O)NCc1ccccc1)c1ccccc1 (centres undefined)	14.9	5.0	29.8*	26.3	-7.1	-17.4	34.0*	39.5*
COc1ccc(CCNC(=O)CC(=O)N/N=C/c2ccc(C(=O)O)cc2)cc1OC	9.4	-19.4	-1.3	2.0	-10.2	-6.7	·	·
Cc1ccccc1OCCn1c(=O)sc2ccccc21	28.4	-25.3	21.0*	11.0	17.2	-12.4	13.5	36.6*
O=C(CSc1nnc(-c2cccc(S(=O)(=O)N3CCCC3)c2)n1-c1ccccc1)Nc1ccc(C(=O)O)cc1	8.2	-15.6	26.4*	1.7	-10.4	-13.7	10.6	13.1
O=C1CCCCCN1Sc1ccccc1	3.7	-12.1	25.5*	8.7	6.3	-10.1	32.1*	88.2*
COc1ccc(-c2nc(SCC(=O)NC3CCCCC3)n[nH]2)cc1	·	·	23.0*	9.6	-14.5	·	-22.2	34.6*
COc1ccc(CC(=O)N/N=C(\C)c2cccs2)cc1	12.6	-19.9	30.8*	0.2	6.6	-10.8	-5.6	4.1
Cc1ccc(C(C(=O)NC2CCCCC2)N2CCC3(CC2)OCCO3)cc1 (centres undefined)	10.7	-21.4	12.0	3.4	8.6	-2.9	·	·
O=C(COc1cccc2cccnc12)N1CCc2ccccc21	16.4	-18.7	5.4	0.4	8.3	-11.0	·	·
COCCn1c(SCC(=O)N(C)c2ccccc2)nc2c([nH]c3ccccc32)c1=O	23.6	-16.4	30.6*	4.8	27.9	-27.8	-19.4	-2.0
CCC(C)(C)c1ccc(OCCCC[n+]2cccc(C)c2)c(C(C)(C)CC)c1	·	·	21.1*	31.6	-16.4	·	77.7*	90.5*
CC(=O)c1ccc(N2CCN(C(=O)Cc3ccccc3)CC2)c(F)c1	6.0	-27.8	44.7*	4.8	10.4	14.1	10.2	7.7
O=S(=O)(Cc1ccc(Cl)cc1)NCc1cccnc1	12.1	-14.6	24.6*	6.9	-1.9	-13.3	-3.6	-2.6
CC(C)c1ccccc1NC(=O)Cn1c(-c2ccccc2Cl)nc2ccccc21	19.0	-24.9	23.2*	1.1	-2.2	8.3	16.3	15.8
CCC(=O)Nc1cccc(C2=NOC3(C2)C[C@H](C(N)=O)N(C(=O)Cc2ccc([N+](=O)[O-])cc2)C3)c1 (some centres undefined)	22.2	2.4	·	7.3	-6.9	0.4	·	·
CCCCCCCCN1C(=O)[C@@H](CC(=O)NCc2ccc(C)o2)C[C@@]2(C(=O)OC)C1=C[C@H](C1CCCC1)O[C@@H]2C	·	·	·	-1.3	-32.8	·	·	·
CCc1cccc(CC)c1NC(=O)NC1CCCCC1	14.5	-10.9	3.0	-0.1	-14.6	3.3	·	·
C[C@@H]1CN([C@H](C)CO)C(=O)c2cc(Br)cnc2O[C@H]1CN(C)Cc1ccccc1F	·	·	·	1.1	12.2	·	·	·
CC(C)=CCC/C(C)=C/CNC(=O)C[C@H]1C[C@H](C(=O)N2CCCCC2)[C@@]2(CCc3ccccc3)c3[nH]c4cc(CCC(=O)N(C)C)ccc4c3CCN2C1=O	3.8	-32.5	·	0.4	-1.8	-39.6	·	·
CCOc1ccc2c(c1)C(=O)C(=O)N2CC1COc2ccccc2O1 (centres undefined)	-7.6	-7.5	25.5	-1.7	2.3	-7.3	·	·
COc1ccc(N2CCN(C(=S)Nc3ccc(C)cc3)CC2)cc1	4.6	-14.3	-4.2	22.4	16.3	-3.0	·	·
COc1ccccc1C(=O)N1CCN(c2cccc(Cl)c2)CC1	18.1	-17.0	25.0*	9.6	2.6	-21.0	15.0	25.1*
SMILES	OX1R antag-1	OX1R antag-2	GPR7 antagonist	TAAR1 ag	TAAR1 antagonist	CHO parental Ca	GPR7 antag conf	MCHR1 antag
O=C(CN1C(=O)COc2ccccc21)N1CCCC1	3.5	-2.2	9.8	1.9	7.2	-6.7	·	·
CN(Cc1ccccc1)C(=O)c1cccnc1	5.1	-0.5	-12.9	3.1	-8.7	-6.4	·	·
Cc1ccc(S(=O)(=O)N2CC3=C(c4ccccc4)CC4(C)C(=O)C(C)(C)CC4=C3C2)cc1 (centres undefined)	·	·	·	-1.1	-0.4	·	·	·
COc1ccc(OCC(O)Cn2c(=N)n(CCN3CCCCC3)c3ccccc32)cc1 (centres undefined)	14.2	-44.9	28.6*	6.3	-13.2	-12.5	13.7	22.6*
COc1ccc(-n2nc([N+](=O)[O-])c(=NCCc3ccc(Cl)cc3)n2O)cc1	19.2	-15.0	10.4	1.3	15.5	-24.3	·	·
COC1OC2COC(c3ccccc3)OC2C(O)C1NC(=O)c1ccccc1 (centres undefined)	·	·	·	0.3	0.7	·	·	·
O=C(c1ccc(NS(=O)(=O)c2cccs2)cc1)N1CCCCC1	26.6	3.5	21.4*	7.9	-4.4	-2.6	-15.1	3.3
O=C(COC(=O)c1ccccc1F)c1ccc(-n2nncc2-c2ccco2)cc1	14.7	-16.1	21.5*	2.3	34.5	6.5	7.3	26.3*
CCC1(CC)C(=O)C2=C3C1[C@H](C(=O)OC)CC(C(=O)OC)C[C@H]3[C@H]1C(=O)N(c3ccccc3)C(=O)[C@H]1[C@H]2C (some centres undefined)	12.1	-18.4	·	3.3	-7.8	-24.1	·	·
O=C(NCc1cccc(CNC(=O)c2ccco2)c1)c1ccco1	7.5	-15.9	-11.4	12.8	0.3	-21.3	·	·
CC(=O)N1CCN(c2ccc(NC(=O)c3ccc(F)cc3)cc2)CC1	·	·	23.6	1.5	-2.2	·	·	·
CCOC(=O)C1CCN(c2ncnc3c2nnn3Cc2ccccc2Cl)CC1	26.3	-15.2	21.6*	0.6	-34.1	-20.1	26.5*	28.6*
CC(=O)Nc1ccc(S(=O)(=O)N(CCCN2CCOCC2)Cc2cccs2)cc1	4.6	-0.7	24.9*	7.0	9.5	-19.9	0.9	15.9

Assay outcomes deposited in PubChem by The Scripps Research Institute Molecular Screening Center.
